The list is not random: actives were taken first. Their share in the collection is about 1.7%.
STEP inh: blocks human striatal-enriched tyrosine phosphatase | P54829 | recombinant STEP, OMFP fluorogenic substrate, fluorescence | inhibition, % at 20 µM | 0.25% of 360,000 active;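 active means inhibition at 20 µM, scaled per plate between control wells, above about 37%, limit read from the data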
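Measure: Control-normalized % inhibition with plate pattern correction | Test system: STEP phosphatase, cell-free reaction | Medium: pH 6.0 Bis-Tris with DTT and Tween 20 | Technique: Fluorescence, 480/540 nm | Times: Reaction 20 min, ambient temperature | Doses: Single compound dose of 20 µM, 1% DMSO final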
Scp-1 inhibitor: blocks human Scp-1 phosphatase activity; Q9GZU7; Recombinant Scp1, phosphopeptide, malachite green phosphate absorbance; inhibition, % at 20 µM; 0.88% of 340,000 active; AID 493091;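 active means inhibition above about 50% at 20 µM, limit read from the data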
Target sequence (Q9GZU7 76-261 limits assumed): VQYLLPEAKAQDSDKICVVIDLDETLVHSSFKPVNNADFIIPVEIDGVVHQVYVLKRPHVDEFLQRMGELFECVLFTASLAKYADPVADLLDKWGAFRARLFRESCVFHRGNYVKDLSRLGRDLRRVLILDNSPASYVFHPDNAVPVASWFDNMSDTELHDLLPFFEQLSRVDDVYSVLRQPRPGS
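Test system: SCP-1 catalytic domain; Buffer or medium: Acidic Tris acetate buffer with magnesium and detergent; Also added: Phosphorylated 17-residue peptide substrate; Compound: single 20 µM dose, 1% DMSO; Schedule: enzyme reaction 45 min at room temperature, colour 5 min, stabilisation 30 min; Signal: Phosphate-binding colour reagent, absorbance read at 630 nm.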
SUMO1-SIM PPI: SUMO1-SIM interaction modulation; SUMO1 binding to a labelled peptide, TR-FRET, 1 h; AID 602429; P63165; inhibition, % at 20 µM; 0.33% of 360,000 active; in the data active means inhibition above about 37%
Target sequence (P63165 whole entry, looked up): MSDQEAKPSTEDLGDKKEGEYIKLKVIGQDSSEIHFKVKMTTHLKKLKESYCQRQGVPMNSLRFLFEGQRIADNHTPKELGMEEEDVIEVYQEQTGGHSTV
LMPTP block: LMPTP (human) inhibition. inhibition, % at 20 µM. AID 651560. 0.22% of 360,000 active. recombinant LMPTP-A, OMFP fluorogenic substrate, fluorescence intensity;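 active means compounds that cut the enzyme signal by at least half of the control window in the single-dose screen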
Target sequence (P24666 whole entry, looked up): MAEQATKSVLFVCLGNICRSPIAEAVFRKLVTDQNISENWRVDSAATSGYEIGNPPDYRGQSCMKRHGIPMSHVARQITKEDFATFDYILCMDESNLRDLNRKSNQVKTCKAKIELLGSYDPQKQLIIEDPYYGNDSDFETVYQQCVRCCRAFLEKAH
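test system = LMPTP-A | amount = 0.625 nM LMPTP-A final | reagent = fluorogenic phosphatase substrate OMFP at 400 µM final | incubation = 50 min at room temperature | benchmarks = no-enzyme low control, uninhibited high control | medium = Bis-Tris pH 6.0, DTT, detergent | signal = fluorescence intensity of OMFP turnover product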
DNMT1 inh: DNMT1 (human) enzyme inhibition. inhibition (reported as % activation of signal), % at 10 µM. 0.83% of 360,000 active. DNMT1 molecular beacon, Hinp1I cleavage, fluorescence. P26358; in the data active means inhibition above about 50%
Scp-1 conf: Scp-1 (human) inhibition, single-dose confirmed; shares compounds with Scp-1 inhibitor; recombinant SCP-1 catalytic domain, phosphate release, malachite green absorbance; inhibition, % at 20 µM; 61% of 2,500 active; AID 540281
MG interference: counter-screen for Scp-1 inhibitors: colorimetric interference | 2,500 tested, under 10 active | Colorimetric interference counterscreen, malachite green absorbance 630 nm | shares compounds with Scp-1 inhibitor | apparent inhibition (interference), % at 20 µM;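 further: compounds added after enzyme reaction finished so only phosphate colour detection is probed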
Scp1 DSF: binds human Scp-1, shifting its melting temperature. shares compounds with Scp-1 inhibitor. Recombinant SCP1, Sypro Orange thermal shift Tm. thermal shift relative to vanadate control, % at 40 µM. 25% of 1,500 active. AID 540329;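 active means substances whose mean melting-temperature shift, as a percentage of the reference inhibitor's shift, reaches about 5.3%, limit read from the data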
Numbers stand for hits; - = inactive; . = no result shown.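 How the source made its calls, unless noted: active means inhibition of at least 30% at 20 µM; inactive means the rest.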

SMILES	STEP inh	Scp-1 inhibitor	SUMO1-SIM PPI	LMPTP block	DNMT1 inh	Scp-1 conf	MG interference	Scp1 DSF
COc1ccc(C(=O)Nc2ccc(S(=O)(=O)Nc3nccc(C)n3)cc2)cc1[N+](=O)[O-]	-	-	-	-	-	.	.	.
Cc1ccc(S(=O)(=O)N2CCCCC2)cc1C(=O)Nc1cccnc1	-	53	-	-	-	51	-	-
CCOC(=O)C1CCN(C(=O)CCCCn2c(=O)[nH]c3ccccc3c2=O)CC1	-	68	-	-	-	-	-	.
CCN(C(=O)COC(=O)c1[nH]c(C)c(C(C)=O)c1C)C1CCS(=O)(=O)C1 (configuration not stated)	-	70	-	-	-	-	-	.
CCOc1ccc(CCNC(=O)COC(=O)c2cc(S(=O)(=O)N3CCOCC3)ccc2F)cc1OCC	-	-	-	-	-	.	.	.
CCc1ccc2nc3nc(C)cc(C)c3c(N)c2c1	-	-	-	-	-	.	.	.
O=C1CCCN1CCCNC(=S)Nc1ccccc1Cl	-	-	-	-	-	-	-	.
CSc1nnc(-c2ccc(NC(=O)CCc3ccccc3)cc2)n1C	-	102	-	-	-	-	-	.
CSc1ccc(NC(=O)Nc2ccc(C(=O)NCC(=O)O)cc2)cc1	-	52	-	-	-	36	-	6.0
COc1cccc(C(=O)Nc2cccc(NC(=O)c3ccccc3Cl)c2)c1	-	-	-	-	-	.	.	.
Cn1cccc1C(=O)NCC1COc2ccccc2O1 (configuration not stated)	-	-	-	-	-	.	.	.
CC12CCCC(CC(=O)O)(C1)NC(=O)C2 (configuration not stated)	-	-	-	-	-	.	.	.
O=C(CC1Oc2ccccc2NC1=O)NCCCN1CCCC1=O (configuration not stated)	-	-	-	-	-	-	-	.
O=C(NNC(=O)c1ccc(Cl)cc1Cl)c1ccc2ccccc2c1	-	-	-	-	-	-	-	.
Cc1cc(=O)oc2cc(NC(=O)c3cc(F)ccc3F)ccc12	-	86	-	-	-	62	-	-
O=C(CN1C(=O)/C(=C2/SC(=S)N(CCS(=O)(=O)O)C2=O)c2ccccc21)Nc1cccc(C(F)(F)F)c1	-	84	-	-	-	85	-	885
O=C1CCCN1CCCNS(=O)(=O)c1ccc(F)c(F)c1	-	-	-	-	-	-	-	.
Cc1ccc(S(=O)(=O)N2CCN(C(=O)CN(Cc3ccco3)Cc3cccs3)CC2)cc1	-	-	-	-	-	.	.	.
O=C(NCCc1nc2ccccc2[nH]1)c1ccc(Br)o1	-	61	-	-	-	-	-	.
Cc1ccc(-n2[nH]c(C)c(/C=N/Nc3ccc([N+](=O)[O-])cc3[N+](=O)[O-])c2=O)cc1	-	61	-	-	-	80	-	11
C[N+](C)(C)CC/C=C1/c2ccccc2CSc2ccccc21	-	76.9	-	-	-	82.1	-	-
CCC(C)(C)n1nnnc1C(c1ccc(C)cc1)N(Cc1ccco1)Cc1cccs1 (configuration not stated)	-	107	-	-	-	-	-	.
CCOC(=O)N1CCC(N2CC34C=CC(O3)C(C(=O)Nc3ccc(F)cc3)C4C2=O)CC1 (configuration not stated)	-	90	-	-	-	-	-	.
O=C(NNC1OC(CO)C(O)C(O)C1O)c1cccc(Br)c1 (configuration not stated)	-	-	-	-	-	-	-	.
CCOC(=O)c1cnc2cc(-c3ccc(C)cc3)nn2c1C	-	.	-	-	-	.	.	.
O=C(O)/C=C/C(=O)Nc1ccc(NC(=O)c2ccccc2)c(Cl)c1	-	73	-	-	-	-	-	.
Cc1ccc(S(=O)(=O)CCC(=O)N2CCN(c3ccc([N+](=O)[O-])cc3)CC2)cc1	-	59	-	-	-	-	-	.
Fc1ccc2cnc(-c3ccccc3)c(-c3cccc(C(F)(F)F)c3)c2c1	-	64.6	-	-	-	-	-	.

High-throughput results (PubChem)
